The structures appear in SMILES notation. pIC50: −log10 of the molar value.

For the first test, the target named is T1, Neprilysin (Rattus norvegicus, UniProt P07861).
T1 sequence (P07861 whole entry): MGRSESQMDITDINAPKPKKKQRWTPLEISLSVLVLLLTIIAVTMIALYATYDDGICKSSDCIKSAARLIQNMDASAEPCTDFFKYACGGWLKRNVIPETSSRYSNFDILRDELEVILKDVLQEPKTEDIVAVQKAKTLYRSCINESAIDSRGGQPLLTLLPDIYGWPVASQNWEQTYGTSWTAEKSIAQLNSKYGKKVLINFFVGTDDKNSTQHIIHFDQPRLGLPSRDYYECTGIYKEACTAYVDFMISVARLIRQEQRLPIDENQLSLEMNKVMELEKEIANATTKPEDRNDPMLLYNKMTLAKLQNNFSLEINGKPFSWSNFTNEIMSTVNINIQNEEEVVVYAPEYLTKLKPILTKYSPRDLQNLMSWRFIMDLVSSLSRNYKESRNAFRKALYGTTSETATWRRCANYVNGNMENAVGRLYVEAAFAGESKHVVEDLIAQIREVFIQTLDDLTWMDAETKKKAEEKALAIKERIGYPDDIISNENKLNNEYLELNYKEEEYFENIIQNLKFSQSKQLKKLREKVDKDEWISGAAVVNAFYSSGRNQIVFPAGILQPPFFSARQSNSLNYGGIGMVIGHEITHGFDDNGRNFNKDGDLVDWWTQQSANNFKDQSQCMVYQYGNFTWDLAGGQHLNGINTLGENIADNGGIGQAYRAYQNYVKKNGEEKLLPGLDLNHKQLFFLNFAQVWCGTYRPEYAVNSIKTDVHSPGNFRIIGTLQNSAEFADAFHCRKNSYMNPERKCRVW
As to the kind of experiment: In vitro inhibition of Neutral endopeptidase (NEP) enzyme.
Conditions: not given
The compound `COP(=O)(O)CNC(Cc1ccc(-c2ccccc2)cc1)C(=O)NCCC(=O)O` (configuration not stated) had a pIC50 of 6.52.
`O=C(O)CCCNC(=O)C(Cc1ccc(-c2ccccc2)cc1)NCP(=O)(O)O` (configuration not stated) gave a pIC50 of 7.96.
Same read-out and setting: for `C[C@H](NC(=O)C(Cc1ccc(-c2ccccc2)cc1)NCP(=O)(O)O)C(=O)O` (some centres not stated) the value was 8.52; for `O=C(O)CCNC(=O)C(Cc1ccc(-c2ccc(F)cc2)cc1)NCP(=O)(O)O` (configuration not stated), 7.85.
On the same count and under the same terms, for `O=C(O)CCNC(=O)C(Cc1ccccc1)NCP(=O)(O)O` (configuration not stated) the value was 5.94.
`O=C(O)CCNC(=O)C(Cc1ccc(-c2ccccc2)cc1)NCP(=O)(O)O` (configuration not stated) gave a pIC50 of 8.40.
On the same count and under the same terms, for `O=C(O)CCNC(=O)C(Cc1ccc(-c2ccccc2)cc1)NCP(=O)(O)OCc1ccccc1` (configuration not stated) the value was 6.00; for `O=C(O)CCNC(=O)C(Cc1ccccc1)CP(=O)(O)O` (configuration not stated), 6.68; for `O=C(O)c1ccc(NC(=O)C(Cc2ccc(-c3ccccc3)cc2)NCP(=O)(O)O)cc1` (configuration not stated), 8.00.
On the same count and under the same terms, for `CCOP(=O)(CNC(Cc1ccc(-c2ccccc2)cc1)C(=O)NCCC(=O)O)OCC` (configuration not stated) the value was less than 6.00; for `O=C(O)CCNC(=O)C(Cc1ccccc1)CP(=O)(O)OCCc1ccccc1` (configuration not stated), less than 6.00; for `O=C(O)CCNC(=O)[C@@H](Cc1ccc(-c2ccccc2)cc1)NCP(=O)(O)O`, 5.74.
As for `O=C(O)CCNC(=O)[C@H](Cc1ccc(-c2ccccc2)cc1)NCP(=O)(O)O`, the pIC50 is 8.72.
In the case of `O=C(N[C@H](C(=O)O)c1ccccc1)C(Cc1ccc(-c2ccccc2)cc1)NCP(=O)(O)O` (some centres not stated), the pIC50 was 8.70.
`CCOC(=O)CCNC(=O)C(Cc1ccc(-c2ccccc2)cc1)NCP(=O)(O)O` (configuration not stated): the pIC50 was 6.92.
`O=C(O)CCNC(=O)C(Cc1ccccc1)OP(=O)(O)CCCCc1ccccc1` (configuration not stated) showed a pIC50 of less than 6.00.
Consider `O=C(O)CNC(=O)C(Cc1ccc(-c2ccccc2)cc1)NCP(=O)(O)O` (configuration not stated), for which the pIC50 is 8.30.
The same measure, in the same setting: for `O=C(O)CCNC(=O)[C@H](Cc1ccc(-c2ccccc2)cc1)NCP(=O)(O)Oc1ccccc1` the value was 6.62; for `O=C(O)CCNC(=O)C(Cc1ccccc1)OP(=O)(O)CCc1ccccc1` (configuration not stated), less than 6.00.
The same measure, in the same setting: for `O=C(O)CCNC(=O)C(Cc1ccccc1)OP(=O)(O)CNC(=O)OCc1ccccc1` (configuration not stated) the value was less than 6.00; for `CC(C)C[C@H](NP(=O)(O)O[C@@H]1O[C@@H](C)[C@H](O)[C@@H](O)[C@H]1O)C(=O)N[C@@H](Cc1c[nH]c2ccccc12)C(=O)O` [PHOSPHORAMIDON], 7.57.

System in the next test: not listed separately
As to the kind of experiment: Ratio of maximum plasma concentration (C) measured ex vivo to that of IC50 of (10a or 10c) in rat treated intravenously with 10 mg/kg. The class given is functional. Conditions: route intravenous. An outline of the steps: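 Conscious rats, femorally catheterised 24 h earlier, dosed iv at 10 mg/kg. Arterial blood was sampled before and at intervals after dosing into EDTA, then centrifuged. Plasma was ultrafiltered through a 30 000 MW cutoff with 0.1 N HCl at 10 °C. Unbound active inhibitor in the ultrafiltrate was measured by GAAP/rat kidney membrane NEP assay and expressed relative to the IC50 of the active metabolite.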
As for `O=C(O)CCNC(=O)[C@H](Cc1ccc(-c2ccccc2)cc1)NCP(=O)(OC1CCc2ccccc21)OC1CCc2ccccc21` (some centres not stated), the Ratio is given as 41.
On the same count and under the same terms, for `Cc1cc(C)cc(OP(=O)(CN[C@@H](Cc2ccc(-c3ccccc3)cc2)C(=O)NCCC(=O)O)Oc2cc(C)cc(C)c2)c1` the value was 149; for `CCOC(=O)CCNC(=O)[C@H](Cc1ccc(-c2ccccc2)cc1)NCP(=O)(Oc1ccccc1)Oc1ccccc1`, 160; for `Cc1ccc(OP(=O)(CN[C@@H](Cc2ccc(-c3ccccc3)cc2)C(=O)NCCC(=O)O)Oc2ccc(C)c(C)c2)cc1C`, 40.
Same read-out and setting: for `CCOC(=O)CCNC(=O)C(Cc1ccc(-c2ccccc2)cc1)NCP(=O)(OC(OC(=O)CC)C(C)C)OC(OC(=O)CC)C(C)C` (configuration not stated) the value was 503; for `CCOC(=O)CCNC(=O)C(Cc1ccc(-c2ccccc2)cc1)NCP(=O)(OCOC(=O)C(C)C)OCOC(=O)C(C)C` (configuration not stated), 535; for `O=C(CCNC(=O)[C@H](Cc1ccc(-c2ccccc2)cc1)NCP(=O)(Oc1ccccc1)Oc1ccccc1)OC1CCc2ccccc21` (some centres not stated), 69.
For `O=C(CCNC(=O)[C@H](Cc1ccc(-c2ccccc2)cc1)NCP(=O)(O)Oc1ccccc1)OCc1ccccc1`, the Ratio was 16.
Still for that read-out and setting: for `O=C(O)CCNC(=O)[C@H](Cc1ccc(-c2ccccc2)cc1)NCP(=O)(Oc1ccccc1)Oc1ccccc1` the value was 225; for `COc1cccc(OP(=O)(CN[C@@H](Cc2ccc(-c3ccccc3)cc2)C(=O)NCCC(=O)O)Oc2cccc(OC)c2)c1`, 240; for `CCCCCCCC(=O)OC(OP(=O)(O)CNC(Cc1ccc(-c2ccccc2)cc1)C(=O)NCCC(=O)OCC)C(C)C` (configuration not stated), 50.
For the compound `CC(C)c1ccc(OP(=O)(CN[C@@H](Cc2ccc(-c3ccccc3)cc2)C(=O)NCCC(=O)O)Oc2ccc(C(C)C)cc2)cc1`, the Ratio was determined as 40.
Turning to `CCOC(=O)CCNC(=O)C(Cc1ccc(-c2ccccc2)cc1)NCP(=O)(OC(OC(=O)C(C)C)C(C)C)OC(OC(=O)C(C)C)C(C)C` (configuration not stated), the Ratio worked out at 97.
`Cc1ccc(OP(=O)(CN[C@@H](Cc2ccc(-c3ccccc3)cc2)C(=O)NCCC(=O)O)Oc2ccc(C)cc2)cc1`: the Ratio is on record as 31.
In the case of `CCCc1ccc(OP(=O)(CN[C@@H](Cc2ccc(-c3ccccc3)cc2)C(=O)NCCC(=O)O)Oc2ccc(CCC)cc2)cc1`, the Ratio was 18.
The same measure, in the same setting: for `CCOC(=O)CCNC(=O)C(Cc1ccc(-c2ccccc2)cc1)NCP(=O)(OC(OC(=O)CC)C1CCCCC1)OC(OC(=O)CC)C1CCCCC1` (configuration not stated) the value was 64.
For the compound `CCC(=O)OC(C)OP(=O)(CNC(Cc1ccc(-c2ccccc2)cc1)C(=O)NCCC(=O)O)OC(C)OC(=O)CC` (configuration not stated), the Ratio is recorded as 283.
Turning to `CCN(CC)C(=O)COC(=O)CCNC(=O)[C@H](Cc1ccc(-c2ccccc2)cc1)NCP(=O)(Oc1ccccc1)Oc1ccccc1`, the Ratio is on record as 135.
On the same count and under the same terms, for `CCOC(=O)CCNC(=O)C(Cc1ccc(-c2ccccc2)cc1)NCP(=O)(OCOC(=O)C(C)(C)C)OCOC(=O)C(C)(C)C` (configuration not stated) the value was 816; for `CCN(CC)C(=O)COC(=O)CCNC(=O)[C@H](Cc1ccc(-c2ccccc2)cc1)NCP(=O)(O)Oc1ccccc1`, 9.
The same measure, in the same setting: for `COc1ccc(OP(=O)(CN[C@@H](Cc2ccc(-c3ccccc3)cc2)C(=O)NCCC(=O)O)Oc2ccc(OC)cc2)cc1` the value was 5; for `CCC(=O)OC(OP(=O)(CNC(Cc1ccc(-c2ccccc2)cc1)C(=O)NCCC(=O)O)OC(OC(=O)CC)C(C)C)C(C)C` (configuration not stated), 380.
Still for that read-out and setting: for `O=C(CCNC(=O)[C@H](Cc1ccc(-c2ccccc2)cc1)NCP(=O)(Oc1ccccc1)Oc1ccccc1)OCc1ccccc1` the value was 75; for `O=C(O)CCNC(=O)[C@H](Cc1ccc(-c2ccccc2)cc1)NCP(=O)(O)Oc1ccccc1`, 41; for `CC(C)(C)C(=O)OCOP(=O)(CNC(Cc1ccc(-c2ccccc2)cc1)C(=O)NCCC(=O)O)OCOC(=O)C(C)(C)C` (configuration not stated), 322.
As to `CC(C)N(C(=O)COC(=O)CCNC(=O)[C@H](Cc1ccc(-c2ccccc2)cc1)NCP(=O)(O)Oc1ccccc1)C(C)C`, the Ratio is reported as 5.

The pIC50 is the negative decadic logarithm of the IC50, by convention in mol/L.

The record behind these values is ChEMBL document CHEMBL1127330, “N-Phosphonomethyl dipeptides and their phosphonate prodrugs, a new generation of neutral endopeptidase (NEP, EC 3.4.24.11) inhibitors” (J Med Chem, 1994).
